Published values of several laboratories.
Each line is one published result; the experiments were not run side by side. pIC50: −log10 of the molar value.
PTPN22: Tyrosine-protein phosphatase non-receptor type 22 (PTPN22, Homo sapiens, UniProt Q9Y2R2)
PRMT1: Protein arginine N-methyltransferase 1 (PRMT1, Homo sapiens, UniProt Q99873)
DDR2: Discoidin domain-containing receptor 2 (DDR2, Homo sapiens, UniProt Q16832)
CHEK1: Serine/threonine-protein kinase Chk1 (CHEK1, Homo sapiens, UniProt O14757)
SLC6A3: Sodium-dependent dopamine transporter (SLC6A3, Homo sapiens, UniProt Q01959)
ACLY: ATP-citrate synthase (ACLY, Homo sapiens, UniProt P53396)
TLR8: Toll-like receptor 8 (TLR8, Homo sapiens, UniProt Q9NR97)
HDAC5: Histone deacetylase 5 (HDAC5, Homo sapiens, UniProt Q9UQL6)
PDE1C: Dual specificity calcium/calmodulin-dependent 3',5'-cyclic nucleotide phosphodiesterase 1C (PDE1C, Homo sapiens, UniProt Q14123)

SMILES | target | assay | system | conditions | pIC50
C/C(=N\O)c1ccc(-c2ccc(O)c(Cl)c2)c(Cl)c1O | Solute carrier family 2, facilitated glucose transporter member 1 (SLC2A1, Homo sapiens, UniProt P11166) | transporter uptake, inhibitor, radiometric | – | – | 5.15
CC(C)N(C(=S)SSC(=S)N(C(C)C)C(C)C)C(C)C | PTPN22 | enzyme activity, inhibitor, fluorescence | – | pH 6.5 | 5.15
N=C(NCCCO)NCCCSC[C@H]1O[C@@H](n2cnc3c(NCCCc4ccccc4)ncnc32)[C@H](O)[C@@H]1O | PRMT1 | enzyme activity, inhibitor, fluorescence | – | – | 5.31
COCCNC(=O)Nc1ccc2nc(-c3cccs3)c(-c3cccs3)nc2c1 | Acetyl-coenzyme A synthetase, cytoplasmic (ACSS2, Homo sapiens, UniProt Q9NR19) | enzyme activity, inhibitor, absorbance | – | – | ~6.22
Cc1cnc(-c2ccc(-c3ccc(NC(=O)Nc4c(F)cc(F)cc4F)cc3F)c3c2C(=O)NC3)[nH]1 | DDR2 | enzyme activity, inhibitor | – | – | 9.00
OC[C@H]1O[C@@H](n2cnc3c(NCCCc4ccccc4)ncnc32)[C@H](O)[C@@H]1O | PRMT1 | enzyme activity, inhibitor, fluorescence | – | – | < 4.00
O=c1cc(-c2ccc(-c3[nH]nc4c3Cc3cc(O)ccc3-4)cc2)cc[nH]1 | CHEK1 | enzyme activity, inhibitor | – | – | 5.90
COc1cc(O)c(C(CC(=O)N2CCCC2)c2ccc3c(c2)OCO3)c(OC)c1 (stereo not shown) | Nuclear receptor ROR-gamma (Mus musculus, UniProt P51450) | reporter gene | – | – | < 4.30
c1ccc(CCC2CCN(CCCCn3nnnc3C(c3ccccc3)c3ccccc3)CC2)cc1 | SLC6A3 | transporter uptake, inhibitor | – | – | 6.42
COc1ccc(-c2nsc(NC(=O)[C@@H]3C[C@H]3C)c2C)cc1 | Metabotropic glutamate receptor 5 (GRM5, Homo sapiens, UniProt P41594) | calcium signal, antagonist | – | – | 6.93
Fc1ccc(C(c2ccc(F)cc2)c2nnnn2CCCCN2CCN(Cc3ccccc3)CC2)cc1 | SLC6A3 | transporter uptake, inhibitor | – | – | 6.84
C=C1CC[C@@H]([C@H](C)CC(=O)/C=C(\C)C(=O)O)[C@@]12CCC1=C2CC[C@H]2C(C)(C)C(=O)CC[C@]12C | ACLY | enzyme activity, inhibitor | – | – | < 4.70
O=C(O)c1cnn2c(-c3cccc(C(F)(F)F)c3)ccnc12 | TLR8 | reporter gene | – | – | < 4.70
COc1ccc2c(Oc3ccc4c(C(=O)Nc5ccccc5N)cccc4c3)ccnc2c1 | Ephrin type-B receptor 4 (EPHB4, Homo sapiens, UniProt P54760) | enzyme activity, inhibitor | – | – | < 6.30
CC(C)C1=CC[C@H]2C(=C1)CC[C@@H]1[C@]2(C)CCC[C@@]1(C)C(=O)O | ACLY | enzyme activity, inhibitor | – | – | < 4.70
Nc1ccc(-c2ccncc2)cc1NC(=O)N1CCCC1 | HDAC5 | enzyme activity, inhibitor | – | – | < 4.48
COc1cc(-c2ccc3c(c2)Nc2ccc(CC(=O)N4CCCC(O)C4)cc2NC3=O)ccc1Cl (stereo not shown) | CHEK1 | enzyme activity, inhibitor | – | – | 7.83
Clc1ccc(CC2CCN(CCCCn3nnnc3C(c3ccccc3)c3ccccc3)CC2)cc1Cl | SLC6A3 | transporter uptake, inhibitor | – | – | 6.31
COC(=O)Cc1ccc2c(c1)NC(=O)c1cc(C)c(-c3cccc(NC(C)=O)c3)cc1N2 | CHEK1 | enzyme activity, inhibitor | – | – | < 5.00
CCCC[C@H](NC(=O)[C@H](C)c1c(C)[nH]c2ccc(O)cc12)c1ncc(-c2cc3ccccc3nc2OC)[nH]1 | HDAC5 | enzyme activity, inhibitor | – | – | < 4.35
CCn1ncc2c1-c1cnc(N)c(c1)O[C@H](C)c1cc(F)ccc1-c1nn(C)nc1C2 | Leukocyte tyrosine kinase receptor (LTK, Homo sapiens, UniProt P29376) | enzyme activity, inhibitor, radiometric | – | – | 8.24
O=C1NC(=O)C(Cc2ccc3cc(OCc4ccccc4F)ccc3c2)S1 (stereo not shown) | Pantothenate kinase 3 (PANK3, Homo sapiens, UniProt Q9H999) | enzyme activity, inhibitor, radiometric | – | – | 5.30
O=C(O)C1=CCCN(CCON=C(c2ccccc2)c2ccccc2)C1 | Sodium- and chloride-dependent GABA transporter 1 (Slc6a1, Rattus norvegicus, UniProt P23978) | ligand displacement, radioligand | – | – | 6.68

SMILES | target | assay | system | conditions | pIC50
Clc1ccc(C(c2ccccc2)c2nnnn2CCCN2CCC(Cc3ccccc3)CC2)cc1 (stereo not shown) | SLC6A3 | transporter uptake, inhibitor | – | – | 6.65
CC(C)(C)OC(=O)NCCCCOc1ccc(Cl)cc1NC(=O)Nc1cnc(C#N)cn1 | CHEK1 | enzyme activity, inhibitor | – | – | 5.08
Clc1ccc(C(c2ccccc2)c2nnnn2CCCCN2CCC(CCc3ccccc3)CC2)cc1 (stereo not shown) | SLC6A3 | transporter uptake, inhibitor | – | – | 6.35
Nc1ncnc2c1ncn2[C@@H]1O[C@H](CN(CC[C@H](N)C(=O)O)Cc2ccc3ccccc3c2)[C@@H](O)[C@H]1O | PRMT1 | enzyme activity, inhibitor | – | – | < 4.30
COC(=O)C1CCCN1C(=O)c1ccc2c(c1)NC(=O)c1ccc(-c3ccc(O)c(OC)c3)cc1N2 (stereo not shown) | CHEK1 | enzyme activity, inhibitor | – | – | 6.89
N=C(N)c1ccc(-c2ccc(-c3ccc(C(=N)N)nc3)o2)cc1 | PRMT1 | enzyme activity, inhibitor | – | – | 5.02
O=C(N[C@@H]1CC[C@@H](c2cccc(F)c2F)CN(CC(F)(F)F)C1=O)N1CCC(n2c(=O)[nH]c3ncccc32)CC1 | ATP-binding cassette sub-family C member 4 (ABCC4, Homo sapiens, UniProt O15439) | transporter uptake, inhibitor | HEK293 | cell membranes | 4.37
OC1CCC(NCc2ccc3c(c2)Cc2c-3n[nH]c2-c2ccc[nH]2)CC1 (stereo not shown) | CHEK1 | enzyme activity, inhibitor | – | – | 5.78
Cc1cc(-c2ccnc3cc(Cl)ccc23)ccc1O | TLR8 | reporter gene, antagonist | – | – | 9.00
N=C(NCCCSC[C@H]1O[C@@H](n2cnc3c(NCCCc4ccccc4)ncnc32)[C@H](O)[C@@H]1O)Nc1ccccc1 | PRMT1 | enzyme activity, inhibitor, fluorescence | – | – | 6.45
COc1ccc(CNc2c(CO)cnc3c(C4CC4)cc(C#N)cc23)cn1 | cAMP and cAMP-inhibited cGMP 3',5'-cyclic phosphodiesterase 10A (PDE10A, Homo sapiens, UniProt Q9Y233) | enzyme activity, inhibitor | – | – | < 5.00
COc1cc(-c2ccc3c(c2)N(C)c2ccccc2NC3=O)ccc1[N+](=O)[O-] | CHEK1 | enzyme activity, inhibitor | – | – | 5.79
Cc1ccc(NC(=O)c2ccc(C)c(C(F)(F)F)c2)cc1C#Cc1nn(C2CCC(O)CC2)c2ncnc(N)c12 (stereo not shown) | DDR2 | enzyme activity, inhibitor, radiometric | – | – | 7.19
Clc1ccc(C(c2ccccc2)c2nnnn2CCCCN2CCC(CCCc3ccccc3)CC2)cc1 (stereo not shown) | SLC6A3 | transporter uptake, inhibitor | – | – | 6.48
CC(C)n1nnc(-c2cc(O)cc(Nc3ncnn4ccc(CN5CCC(N)CC5)c34)c2)n1 | AP2-associated protein kinase 1 (AAK1, Homo sapiens, UniProt Q2M2I8) | enzyme activity, inhibitor | – | – | 9.70
O=S(=O)(O)OC[C@H]1O[C@@](COS(=O)(=O)O)(O[C@H]2O[C@H](COS(=O)(=O)O)[C@@H](OS(=O)(=O)O)[C@H](OS(=O)(=O)O)[C@H]2OS(=O)(=O)O)[C@@H](OS(=O)(=O)O)[C@@H]1OS(=O)(=O)O | Coagulation factor XI (F11, Homo sapiens, UniProt P03951) | enzyme activity, inhibitor, absorbance | – | pH 7.4 | < 2.40
CCN(CC)C(=O)c1cnn2c(-c3cccc(C(F)(F)F)c3)ccnc12 | TLR8 | reporter gene | – | – | < 4.70
CSc1ccc(/C=C2/C(C)=C(CC(=O)O)c3cc(F)ccc32)cc1 | PDE1C | enzyme activity, inhibitor | – | – | < 4.00
Cc1ccc(C(=O)Nc2ccc(Oc3cc4cnn(C)c4cc3-c3cn[nH]c3)c(F)c2)c(=O)n1-c1ccc(F)cc1 | DDR2 | enzyme activity, inhibitor, radiometric | – | – | 7.39
CN1C(=O)c2c(nn(Cc3ccc(-c4cccc(F)n4)cc3)c2Nc2ccccc2)N2C1=N[C@@H]1CCC[C@@H]12 | PDE1C | enzyme activity, inhibitor, radiometric | – | – | 10.28
COc1cc(-c2ccc3c(c2)Nc2ccc(CC(=O)NC(CO)c4ccccc4)cc2NC3=O)ccc1[N+](=O)[O-] (stereo not shown) | CHEK1 | enzyme activity, inhibitor | – | – | 7.57
Clc1ccc(C(c2ccccc2)c2nnnn2CCCN2CCC(CCCc3ccccc3)CC2)cc1 (stereo not shown) | SLC6A3 | transporter uptake, inhibitor | – | – | 6.07
O=C1CSC(=S)N1NC(=S)SSC(=S)NN1C(=O)CSC1=S | PTPN22 | enzyme activity, inhibitor, fluorescence | – | pH 6.5 | 5.52
